What all share (assay type): functional
Experiment [1] has as its system Mus musculus. The experiment is described as follows: Maximum inactive dose(MID) for decrease in norepinephrine (NE) / epinephrine(E) was measured in mice (po). The method in brief: (§1)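 Male Charles River mice, 30–40 g, groups of five. Oral dosing in 1% methylcellulose twice daily for 7 days, plus a final morning dose. Killed 2 h later; adrenals homogenised in 0.4 N HClO4 and alumina-extracted. E and NE measured.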

The subject of another experiment is Rattus norvegicus. The experiment in a line: Phenylethanolamine N-methyl-transferase inhibition determined as of [3H]epinephrine biosynthesis in rats at 50 mg/kg (po).
For experiment [2], the system named is Mus musculus. The experiment is described as follows: Minimum active dose(MAD) for decrease in norepinephrine (NE) / epinephrine(E) ratio was measured in mice (po). A digest of the protocol:
as §1

For experiment [3], the system named is Mus musculus. The experiment is described as follows: Minimum active dose(MAD) for decrease in norepinephrine (NE) / epinephrine(E) was measured in mice (po). A digest of the protocol:
as §1

For orientation: inhibition in vivo means the relative decrease from the control value, in per cent.

In the case of `Clc1ccc2c(c1)CNCC2`, in the experiment on Mus musculus [1], the MID amounted to 7.5 mg/kg. For the same compound, the inhibition in vivo at 50 mg/kg in the experiment with Rattus norvegicus worked out at 78%. Further, the MAD with Mus musculus [2] turned out to be 12.5 mg/kg.

Compound `Clc1cccc2c1CNCC2` came in with an MID in the experiment on Mus musculus [1] of 2.5 mg/kg. Besides, testing at 50 mg/kg in the experiment with Rattus norvegicus gave an inhibition in vivo of 45%. In addition, in the experiment with Mus musculus [2], the MAD came out at 7.5 mg/kg.

In the experiment with Mus musculus [1], `Clc1c(Cl)c(Cl)c2c(c1Cl)CCNC2` returned an MID of 25 mg/kg. In addition, in the experiment on Mus musculus [2], the MAD was determined as 100 mg/kg.

In turn, `Clc1cc2c(c(Cl)c1Cl)CNCC2` came in with an MID in the experiment with Mus musculus [1] of 50 mg/kg. The compound also displayed an inhibition in vivo at 50 mg/kg in the experiment with Rattus norvegicus of 25%.

Regarding `Clc1ccc2c(c1Cl)CNCC2`, in the experiment on Mus musculus [1], the MID was determined as 2.5 mg/kg. In the experiment with Mus musculus [3], this compound returned an MAD of 5 mg/kg.

Compound `Clc1cc(Cl)c2c(c1Cl)CNCC2` gave an MID in the experiment on Mus musculus [1] of 100 mg/kg. The same compound displayed an inhibition in vivo at 50 mg/kg in the experiment on Rattus norvegicus of 16%.

Values taken from ChEMBL document CHEMBL1121585, “Inhibitors of phenylethanolamine N-methyltransferase and epinephrine biosynthesis. 1. Chloro-substituted 1,2,3,4-tetrahydroisoquinolines” (J Med Chem, 1980).
